According to ChEMBL document CHEMBL1121685, “Development of new mitomycin C and porfiromycin analogues” (J Med Chem, 1981):

Experiments:
[1] = Therapeutic ratio is expressed as ratio of optimal dose and minimum effective dose; format: ADME; details: mouse; read-out: TR
Method in brief: (§1)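 10⁶ P-388 ascites cells implanted ip in CDF₁ female mice. Six mice per dose, 10 saline-injected controls, and a concurrent mitomycin C reference group. %T/C = median survival time of treated/control × 100. MED is the lowest dose giving %T/C > 125. Therapeutic ratio = optimal dose/MED.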

Mus musculus [2] = test: Minimum effective dose that show activity against P-388 murine leukemia cells in CDF1 female mice, after intraperitoneal administration (optimal dose is 6.4 mg/kg); format: functional; details: P388, ip, read-out: MED; method in brief: as §1
Mus musculus [3] = test: Effect of compound on total white blood cell count in BDG1 male mice, after intraperitoneal administration at a dose of 6.4 mg/kg on day 3; format: functional
Method in brief: (§2)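 Single ip dose given on day 0 to BDG₁ male mice. Total white blood cell count measured on days 3, 5 and 7, expressed as % change from control. Highest dose was at the LD₅₀, or at twice the optimal dose where so footnoted. Significance reported at p ≤ 0.05 and p ≤ 0.01. D marks death of one or more mice.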

Mus musculus [4] = test: Effect of compound on total white blood cell count in BDG1 male mice, after intraperitoneal administration at a dose of 12.8 mg/kg on day 7 (highest dose was twice the optimal dose); format: functional
Mus musculus [5] = test: Effect of compound on total white blood cell count in BDG1 male mice, after intraperitoneal administration at a dose of 6.4 mg/kg on day 7; format: functional; method in brief: as §2
Mus musculus [6] = test: Antitumor activity against P-388 murine leukemia cells in CDF1 female mice after intraperitoneal administration at the specified optimal dose of 6.4 mg/kg; format: functional
Mus musculus [7] = test: Effect of compound on total white blood cell count in BDG1 male mice, after intraperitoneal administration at a dose of 12.8 mg/kg on day 5 (highest dose was twice the optimal dose); format: functional
Method in brief: (§3)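 BDG₁ male mice received a single ip dose on day 0. The dose series topped out at the LD₅₀ level, or at twice the optimal dose for some agents. Total white blood cell count was taken on days 3, 5 and 7 and expressed as % change from untreated controls. Significance was set at p ≤ 0.05 or p ≤ 0.01.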

Mus musculus [8] = test: Effect of compound on total white blood cell count in BDG1 male mice, after intraperitoneal administration at a dose of 6.4 mg/kg on day 5; format: functional; method in brief: as §2
Mus musculus [9] = test: Effect of compound on total white blood cell count in BDG1 male mice, after intraperitoneal administration at a dose of 12.8 mg/kg on day 3 (highest dose was twice the optimal dose); format: functional; method in brief: as §3
Mus musculus [10] = test: Antitumor activity against P-388 murine leukemia cells in CDF1 female mice after intraperitoneal administration at the specified optimal dose of 51.2 mg/kg; format: functional

Row | Compound | selectivity ratio [1] | minimal effective dose (Mus musculus [2]) [mg/kg] | Change (Mus musculus [3]) [%] | Change (Mus musculus [4]) [%] | Change (Mus musculus [5]) [%] | T/C (Mus musculus [6]) [%] | Change (Mus musculus [7]) [%] | Change (Mus musculus [8]) [%] | Change (Mus musculus [9]) [%] | T/C (Mus musculus [10]) [%]
1 | C=CCNC1=C(C)C(=O)C2=C(C1=O)[C@H](COC(N)=O)C1(OC)[C@@H]3N[C@@H]3CN21 (stereo partly specified) | 2 | 3.2 | -35 | 6 | -0.6 | 150 | -42 | -37 | -33 | –
2 | COC12[C@@H](COC(N)=O)C3=C(C(=O)C(C)=C(NCCCl)C3=O)N1C[C@@H]1[C@H]2N1C (stereo partly specified) | 8 | – | – | – | – | – | – | – | – | 205
